Experimental data as given in ChEMBL document CHEMBL2040797, “Synthesis of benzimidazoles bearing oxadiazole nucleus as anticancer agents” (2012).

Columns and labels:
Assay type in all cases: functional
NCI-H460 = test: Growth inhibition of human NCI-H460 cells at 10 uM after 48 hrs by sulforhodamine B assay; conditions: NCI-H460, 48 h, read-out: GI
How it was run: (§1)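 NCI one-dose primary screen at 10 (printed mM) across the 60-line panel. Cells in RPMI 1640 with 5% FBS and 2 mM L-glutamine, plated at 5000–40,000 cells/well and incubated 24 h before dosing. Exposure 48 h at 37 °C, 5% CO2. Adherent cells were fixed with cold TCA, suspension cells fixed after settling. SRB stain, absorbance 515 nm. Reported as percent growth of treated cells relative to control.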

HT-29 = test: Growth inhibition of human HT-29 cells at 10 uM after 48 hrs by sulforhodamine B assay; conditions: HT-29, 48 h, read-out: GI; how it was run: as §1
SW-620 = test: Growth inhibition of human SW620 cells at 10 uM after 48 hrs by sulforhodamine B assay; conditions: SW-620, 48 h, read-out: GI
How it was run: (§2)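 NCI-60 single-dose screen. Cells grown in RPMI 1640 with 5% FBS and L-glutamine, plated at 5000–40,000 cells/well by doubling time, and preincubated 24 h at 37 °C, 5% CO2. Compound stocks in DMSO, added at one concentration, then incubated 48 h. Adherent cells fixed with cold TCA (10% final), stained with 0.4% SRB, dye solubilized in 10 mM Tris base, A515 read. Reported as percent growth relative to untreated control.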

SF-268 [1] = test: Growth inhibition of human SF268 cells at 10 uM after 48 hrs by sulforhodamine B assay; conditions: SF-268, 48 h, read-out: GI; how it was run: as §1
SNB-75 = test: Growth inhibition of human SNB75 cells at 10 uM after 48 hrs by sulforhodamine B assay; conditions: SNB-75, 48 h, read-out: GI; how it was run: as §2
MDA-MB-435 = test: Growth inhibition of human MDA-MB-435 cells at 10 uM after 48 hrs by sulforhodamine B assay; conditions: MDA-MB-435, 48 h, read-out: GI; how it was run: as §1
UACC-257 [2] = test: Growth inhibition of human UACC257 cells at 10 uM after 48 hrs by sulforhodamine B assay; conditions: UACC-257, 48 h, read-out: GI; how it was run: as §2
IGROV-1 = test: Growth inhibition of human IGROV1 cells at 10 uM after 48 hrs by sulforhodamine B assay; conditions: IGROV-1, 48 h, read-out: GI; how it was run: as §1
UO-31 = test: Growth inhibition of human UO31 cells at 10 uM after 48 hrs by sulforhodamine B assay; conditions: UO-31, 48 h, read-out: GI; how it was run: as §2
DU-145 = test: Growth inhibition of human DU145 cells at 10 uM after 48 hrs by sulforhodamine B assay; conditions: DU-145, 48 h, read-out: GI; how it was run: as §1
MDA-MB-231 = test: Growth inhibition of human MDA-MB-231 cells at 10 uM after 48 hrs by sulforhodamine B assay; conditions: MDA-MB-231, 48 h, read-out: GI; how it was run: as §1
[3] = Growth inhibition of human Hs 578T cells at 10 uM after 48 hrs by sulforhodamine B assay; conditions: read-out: GI; how it was run: as §1
MDA-MB-468 = test: Growth inhibition of human MDA-MB-468 cells at 10 uM after 48 hrs by sulforhodamine B assay; conditions: MDA-MB-468, 48 h, read-out: GI; how it was run: as §1
RPMI-8226 [4] = test: Cytotoxicity against human RPMI8226 cells after 48 hrs by sulforhodamine B assay; conditions: RPMI-8226, 48 h
How it was run: (§3)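 NCI 60-panel screen. Cells were grown in RPMI 1640 with 5% FBS and L-glutamine and plated at 5000–40,000 cells/well according to doubling time. They were preincubated 24 h at 37 °C, 5% CO2, then exposed 48 h to five 10-fold dilutions. Adherent cells were fixed with cold TCA, final 10%; suspension cells were fixed after settling. Cells were stained with 0.4% SRB and read at 515 nm. Tz/C/Ti growth curves gave GI50, TGI and LC50.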

HOP-62 = test: Cytotoxicity against human HOP62 cells after 48 hrs by sulforhodamine B assay; conditions: HOP-62, 48 h; how it was run: as §3
NCI-H226 = test: Cytotoxicity against human NCI-H226 cells after 48 hrs by sulforhodamine B assay; conditions: NCI-H226, 48 h; how it was run: as §3
KM12 = test: Cytotoxicity against human KM12 cells after 48 hrs by sulforhodamine B assay; conditions: KM12, 48 h; how it was run: as §3
SF-268 [5] = test: Cytotoxicity against human SF268 cells after 48 hrs by sulforhodamine B assay; conditions: SF-268, 48 h; how it was run: as §3
SK-MEL-28 = test: Cytotoxicity against human SK-MEL-28 cells after 48 hrs by sulforhodamine B assay; conditions: SK-MEL-28, 48 h; how it was run: as §3
UACC-257 [6] = test: Cytotoxicity against human UACC257 cells after 48 hrs by sulforhodamine B assay; conditions: UACC-257, 48 h
How it was run: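 NCI 60 panel five-dose screen. Cells in RPMI 1640 with 5% FBS and 2 mM L-glutamine, plated at 5000–40,000 cells/well and preincubated 24 h. Compounds were tested at five 10-fold concentrations (0.01–100) for 48 h at 37 °C, 5% CO2. Cells were fixed with TCA and stained with SRB, absorbance 515 nm. GI50, TGI and LC50 were taken from % growth curves against time-zero and control.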

OVCAR-8 = test: Cytotoxicity against human OVCAR8 cells after 48 hrs by sulforhodamine B assay; conditions: OVCAR-8, 48 h; how it was run: as §3
SK-OV-3 = test: Cytotoxicity against human SKOV3 cells after 48 hrs by sulforhodamine B assay; conditions: SK-OV-3, 48 h; how it was run: as §3
CAKI-1 = test: Cytotoxicity against human Caki1 cells after 48 hrs by sulforhodamine B assay; conditions: CAKI-1, 48 h; how it was run: as §3
HL-60(TB) = test: Growth inhibition of human HL-60(TB) cells at 10 uM after 48 hrs by sulforhodamine B assay; conditions: HL-60, 48 h, read-out: GI
How it was run: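 NCI 60-panel primary one-dose screen. Cells are grown in RPMI 1640 with 5% FBS, plated by doubling time and pre-incubated 24 h at 37 °C, 5% CO2. They are exposed for 48 h to a single concentration. Settled suspension cells are fixed, then SRB-stained with absorbance at 515 nm. Output is percent growth of treated cells relative to untreated control, reported as a mean graph.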

RPMI-8226 [7] = test: Growth inhibition of human RPMI8226 cells at 10 uM after 48 hrs by sulforhodamine B assay; conditions: RPMI-8226, 48 h, read-out: GI; how it was run: as §1
[8] = read-out: LC50 (the source's name)

With `O=C(CCc1nnc(-c2ccc(Cl)cc2Cl)o1)c1nc2ccccc2[nH]1` the inhibition of growth at 10 µM (NCI-H460) was 22.7%, the inhibition of growth at 10 µM (HT-29) was 90.6% and the inhibition of growth at 10 µM (SW-620) was 64.2%. It also gave an inhibition of growth at 10 µM (SF-268 [1]) of 31.9%, an inhibition of growth at 10 µM (SNB-75) of 36.6% and an inhibition of growth at 10 µM (MDA-MB-435) of 101%. The inhibition of growth at 10 µM (UACC-257 [2]) was 21.4%, the inhibition of growth at 10 µM (IGROV-1) was 42.4% and the inhibition of growth at 10 µM (UO-31) was 48%. For the same compound, the inhibition of growth at 10 µM (DU-145) was 17.8%, the inhibition of growth at 10 µM (MDA-MB-231) was 61.7% and the inhibition of growth at 10 µM [3] was 17.7%. The inhibition of growth at 10 µM (MDA-MB-468) was 102%, the GI50 (RPMI-8226 [4]) was 3.61 µM and the TGI (RPMI-8226 [4]) was 23.3 µM. It also gave a CC50 (RPMI-8226 [4]; [8]) of 100 µM, a GI50 (HOP-62) of 7.67 µM and a TGI (HOP-62) of 41.3 µM. For the same compound, the CC50 (HOP-62; [8]) was 100 µM, the GI50 (NCI-H226) was 6.66 µM and the TGI (NCI-H226) was 31.2 µM. The CC50 (NCI-H226; [8]) was 100 µM, the GI50 (KM12) was 3.16 µM and the TGI (KM12) was 11 µM. It also gave a CC50 (KM12; [8]) of 100 µM, a GI50 (SF-268 [5]) of 7.3 µM and a TGI (SF-268 [5]) of 46.6 µM. The CC50 (SF-268 [5]; [8]) was 100 µM, the GI50 (SK-MEL-28) was 12.7 µM and the TGI (SK-MEL-28) was 42.7 µM. For the same compound, the CC50 (SK-MEL-28; [8]) was 100 µM, the GI50 (UACC-257 [6]) was 13.7 µM and the TGI (UACC-257 [6]) was 44.4 µM. It also gave a CC50 (UACC-257 [6]; [8]) of 100 µM, a GI50 (OVCAR-8) of 9.26 µM and a TGI (OVCAR-8) of 100 µM. The CC50 (OVCAR-8; [8]) was 100 µM, the GI50 (SK-OV-3) was 4.6 µM and the TGI (SK-OV-3) was 30.5 µM. The CC50 (SK-OV-3; [8]) was 100 µM, the GI50 (CAKI-1) was 3.49 µM and the TGI (CAKI-1) was 41.1 µM. It also gave a CC50 (CAKI-1; [8]) of 100 µM, an inhibition of growth at 10 µM (HL-60(TB)) of 134% and an inhibition of growth at 10 µM (RPMI-8226 [7]) of 69.1%.
